The values below come from ChEMBL document CHEMBL5247591, “Single-digit nanomolar inhibitors lock the aromatase active site via a dualsteric targeting strategy” (Eur J Med Chem, 2022).

Molecules are shown by their SMILES. Activity calls are given as the source filed them. No cut-off for these calls is given here.

One data set has as its system MDA-MB-231. Put plainly: Antiproliferative activity against estrogen negative human MDA-MB-231 cells assessed as inhibition of cell growth upto 50 uM incubated for 72 hrs by cell counting analysis. In kind it is functional, cell-based. The essentials: (§1)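 Cells seeded in duplicate (50.000 cells/well for MCF-7 and MDA-MB-231, 90.000 cells/well for MCF-10A). 24 h later exposed 72 h to 50-0.1 μM compound, with or without 1 μM testosterone; medium and treatments replaced at 48 h. Cells harvested with trypsin and counted with a cell counter. Three experiments.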

The target of data set [1] is T1, Aromatase (Homo sapiens, UniProt P11511).
T1 sequence (P11511 whole entry): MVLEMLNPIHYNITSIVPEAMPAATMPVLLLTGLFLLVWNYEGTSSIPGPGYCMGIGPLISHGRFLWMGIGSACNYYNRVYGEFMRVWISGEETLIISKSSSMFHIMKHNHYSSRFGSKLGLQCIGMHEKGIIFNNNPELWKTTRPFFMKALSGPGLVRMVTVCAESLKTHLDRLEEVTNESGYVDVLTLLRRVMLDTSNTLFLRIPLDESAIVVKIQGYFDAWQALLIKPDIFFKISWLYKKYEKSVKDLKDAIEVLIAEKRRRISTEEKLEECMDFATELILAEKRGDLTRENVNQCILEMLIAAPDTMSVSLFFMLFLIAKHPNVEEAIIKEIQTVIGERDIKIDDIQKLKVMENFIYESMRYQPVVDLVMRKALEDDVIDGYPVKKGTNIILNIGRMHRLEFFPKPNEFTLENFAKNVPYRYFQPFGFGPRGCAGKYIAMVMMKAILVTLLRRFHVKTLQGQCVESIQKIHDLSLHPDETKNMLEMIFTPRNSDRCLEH
Briefly: Inhibition of recombinant human aromatase preincubated for 10 mins followed by substrate and beta-NADP+ addition and measured for 60 mins by fluorescence based assay. The method in brief:
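Recombinant human aromatase with NADPH-generating system in aromatase assay buffer. Compounds tested at 1000, 100, 10, 1 and 0.1 nM, DMSO final ≤0,25% (v/v). Preincubated 37°C for 10 min, then fluorogenic substrate/β-NADP+ added. Fluorescence read at 488/527 nm for 60 min.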

For a further data set, the system named is MCF7. Briefly: Antiproliferative activity against estrogen positive human MCF7 cells assessed as inhibition of cell growth upto 50 uM incubated for 72 hrs by cell counting analysis. In kind it is functional, cell-based. The method in brief: as §1
In another data set the test system is MCF-10A. Briefly: Cytotoxicity against human MCF-10A cells assessed as inhibition of cell growth upto 50 uM incubated for 72 hrs by cell counting analysis. In kind it is toxicity, cell-based. The essentials: as §1
The target of data set [2] is T1, Aromatase. Put plainly: Inhibition of human placental microsome aromatase using androstenedione as substrate assessed as reduction in 3H2O formation preincubated for 5 mins in presence of NADPH followed by microsomal protein addition and measured after 3 hrs. Type of data set: microsomes, Placenta.

As to `CCCOc1ccc(C(=O)c2cccc(Cn3ccnc3)c2)cc1`, the inhibition entry with MDA-MB-231 and in the data set on MCF7 was “inactive” throughout. For the same compound, the IC50 on Aromatase [1] is 2 nM. The Activity result with MCF-10A is “Non-Toxic”.
In the case of `C#CCOc1ccc(C(=O)c2ccc(Cn3ccnc3)cc2)cc1`, the inhibition entry with MDA-MB-231 and with MCF7 was “inactive” in each case. At Aromatase [1], the IC50 came to 210 nM. The Activity entry in the data set on MCF-10A is “Non-Toxic”.
As to `CCCCCOc1ccc(C(=O)c2ccc(Cn3ccnc3)cc2)cc1`, the inhibition entry with MDA-MB-231 and with MCF7 was “inactive” throughout. Also, the IC50 at Aromatase [1] was determined as 1300 nM. The Activity result with MCF-10A is recorded as “Non-Toxic”.
On to `COc1ccc(C(=O)c2ccc(Cn3ccnc3)cc2)cc1`, for which the IC50 at Aromatase [2] was found to be 238 nM.
For `CCCCCOc1ccc(C(=O)c2cccc(Cn3ccnc3)c2)cc1`, the inhibition result with MDA-MB-231 and in the data set with MCF7 was “inactive” each time. Moreover, the IC50 on Aromatase [1] stood at 42 nM. Further, in the data set on MCF-10A, the Activity entry is given as “Non-Toxic”.
On to `O=C(c1ccc(Cn2ccnc2)cc1)c1ccc(-c2ccccc2)cc1`, for which the IC50 on Aromatase [2] worked out at 2530 nM.
With `O=C(c1ccc(O)cc1)c1cccc(Cn2ccnc2)c1`, the inhibition entry with MDA-MB-231 and in the data set on MCF7 was “inactive” in each case. Besides, the IC50 on Aromatase [1] came to 13 nM. In the data set on MCF-10A, the Activity entry was “Non-Toxic”.
Regarding `CCC#CCOc1ccc(C(=O)c2cccc(Cn3ccnc3)c2)cc1`, the inhibition entry with MDA-MB-231 and in the data set on MCF7 was “inactive” in each case. Besides, at Aromatase [1], the IC50 is 9 nM. Besides, the Activity entry in the data set with MCF-10A is on record as “Non-Toxic”.
Regarding `CCCOc1ccc(C(=O)c2ccc(Cn3ccnc3)cc2)cc1`, the inhibition result with MDA-MB-231 and in the data set on MCF7 was “inactive” each time. In addition, the IC50 on Aromatase [1] stood at 374 nM. Further, the Activity result in the data set with MCF-10A is given as “Non-Toxic”.
Regarding `COc1ccc(C(=O)c2cccc(Cn3ccnc3)c2)cc1`, the inhibition result with MDA-MB-231 and with MCF7 was “inactive” each time. Moreover, at Aromatase [1], the half-inhibitory concentration (IC50) stood at 13 nM. Moreover, the Activity entry with MCF-10A is “Non-Toxic”.
For `O=C(c1ccc(O)cc1)c1ccc(Cn2ccnc2)cc1`, the IC50 on Aromatase [2] came out at 1100 nM.
Regarding `C#CCOc1ccc(C(=O)c2cccc(Cn3ccnc3)c2)cc1`, the inhibition entry in the data set with MDA-MB-231 and in the data set on MCF7 was “inactive” in each case. On Aromatase [1], the IC50 was 650 nM. The Activity entry with MCF-10A is recorded as “Non-Toxic”.
With `CCC#CCOc1ccc(C(=O)c2ccc(Cn3ccnc3)cc2)cc1`, the inhibition result in the data set with MDA-MB-231 and with MCF7 was “inactive” in each case. For the same compound, the IC50 on Aromatase [1] came out at 1420 nM. In the data set with MCF-10A, the Activity result is “Non-Toxic”.

One may read the IC50 as the point on the concentration scale where inhibition reaches its midpoint.
